Compound activity from PubChem.
Most compounds without a hit are left out; they make up all but 1.3% or so of the library.
DAGLB inh: DAGLB lipase inhibitors, primary screen, biochemical, fluorescence, HTS; HEK293T DAGLB membrane lysate, EnzChek fluorogenic substrate; inhibition, % at 5.17 µM; actives 0.059% (n = 340,000); Diacylglycerol lipase-beta (Homo sapiens), Q8NCG7; in the data active = inhibition above about 34%;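 also: 0% = enzyme with vehicle and 100% = wells lacking enzyme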
TMEM16A inh: TMEM16A chloride channel inhibitors, primary screen, cell-based, HTS; normalized B-score (activity score, 25-100; higher = stronger inhibition) at 10 µM; actives 1.2% (n = 310,000); Anoctamin-1 (Mus musculus), Q8BHY3; HEK293 TMEM16A/YFP iodide influx fluorescence, ionomycin;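 active = ratio plate-corrected score three or more library SD toward inhibition, starting fluorescence score within five deviations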;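 also: score derived from kinetic fluorescence span divided by baseline fluorescence per well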
MT1-MMP act inh: blockers of MT1-MMP proenzyme processing, primary screen, HT1080 RFP-PRO-GFP cells, GFP/RFP fluorescence; GFP/RFP ratio change, % at 20 µM; actives 0.061% (n = 360,000); GFP/RFP ratio fluorescence, overnight; percent of plate control window, DMSO zero;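 active = GFP/RFP ratio change of at least 30% with cell ATP level not reduced by more than half and red fluorescence within 50% of control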
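Assay system: HT1080 RFP-PRO-GFP cells | Dosing: 20 µM single dose, 1% DMSO | Incubation: Cells overnight before dosing, compound overnight, 37 °C, 5% CO2 | Evaluation: GFP/RFP fluorescence ratio | Control set: DMSO-only wells and HT1080 RFP-L50D-GFP cell wells as references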
ANO1 activ: TMEM16A chloride channel activators or potentiators, primary screen, cell-based, HTS; actives 0.3% (n = 340,000); Anoctamin-1 (Mus musculus), Q8BHY3; B-score at 10 µM; HEK293 TMEM16A/YFP-H148Q/I152L, iodide quench fluorescence; active compounds read low;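 active = fluorescence-ratio B-score plate-corrected deviation score at least 3 library SD below zero, with starting fluorescence score within 5 deviations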;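 also: channel opened by trigger with iodide after compound preincubation; score built on the fluorescence ratio of max minus min over baseline; more negative score means more quench and so TMEM16A activation or potentiation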
TMEM16A reconf: TMEM16A chloride channel inhibitors, confirmation, cell-based, re-confirmation; HEK293 TMEM16A/YFP-H148Q, iodide quench fluorescence; ionomycin added to raise cell calcium; shares compounds with TMEM16A inh; actives 39% (n = 2,300); inhibition, % at 10 µM;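 active = mean duplicate percent inhibition, scaled so buffer wells are 0 and the reference blocker 100, over three buffer SD above buffer mean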
TMEM16A Ca cntr: calcium mobilization in TMEM16A/YFP HEK293 cells, confirmation, counter-screen for TMEM16A inhibitor project. shares compounds with TMEM16A inh. Fluo4 calcium mobilization. calcium response (% of ionomycin), % at 10 µM. actives 2% (n = 2,300);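 active = duplicate-averaged calcium signal over 20% of the ionomycin maximum, relative to buffer baseline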;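 also: each well's signal is peak minus trough fluorescence divided by its pre-addition baseline; 0% = buffer wells and 100% = ionomycin wells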
Parental YFP cnt: iodide YFP quench changes in parental YFP-HEK293, counter-screen for TMEM16A inhibitor project, cell-based | shares compounds with TMEM16A inh | 2,300 tested, under 10 active | ionomycin | YFP ratio F(max-min)/F0 at 10 µM | AID 652233, 2013;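 active = yellow fluorescent protein signal ratio exceeding the buffer control mean by over 5 SD of those controls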;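 also: ratio is mean of duplicate wells from kinetic YFP trace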
ClC-1 rat inh: ClC-1 chloride channel inhibition, selectivity assay for TMEM16A inhibitor project, cell-based, voltage-dependent ClC-1 | AID 652236, 2013 | ratio percent, % at 10 µM | 2,300 tested, under 10 active | shares compounds with TMEM16A inh | CHO ClC-1-YFP, iodide influx fluorescence quench; iodide control reads 0, buffer control 100;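 active = duplicate-mean ratio percent above the mean of iodide-only control wells, which defines zero, plus 5 of their SD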;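 also: higher percent means stronger block of ClC-1 iodide influx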
* = called active by the depositor.

`O=S(=O)(Nc1ccc(-c2nc3ccccc3o2)cc1)c1ccccc1` gave DAGLB inh -3, TMEM16A inh inactive, MT1-MMP act inh 11 and ANO1 activ inactive.
Screening CCc1ccc2[nH]c(=O)c(CN(Cc3ccccc3)Cc3nnnn3Cc3ccco3)cc2c1 returned DAGLB inh 6, TMEM16A inh inactive, MT1-MMP act inh -15 and ANO1 activ inactive.
For Fc1ccccc1OCCSc1nnnn1-c1ccccc1 the results were DAGLB inh -14, TMEM16A inh inactive, MT1-MMP act inh 0, ANO1 activ inactive, TMEM16A reconf 22%*, TMEM16A Ca cntr inactive, Parental YFP cnt -0.87 and ClC-1 rat inh 2.
CCOC(=O)c1cc2c(C)n(-c3ccc(OCC)cc3)c(C)c2ccc1=O was read as DAGLB inh 1, TMEM16A inh inactive, MT1-MMP act inh 1 and ANO1 activ inactive.
For COc1c(C)cc(Br)cc1C(=O)Nc1ccc(Cc2ccncc2)cc1 the results were DAGLB inh -3, TMEM16A inh 100*, MT1-MMP act inh -4, ANO1 activ inactive, TMEM16A reconf inactive, TMEM16A Ca cntr inactive, Parental YFP cnt -0.9 and ClC-1 rat inh -10.
For O=C(CSc1nnc(-c2ccc(F)cc2)o1)c1ccc2c(c1)OCCO2 the results were DAGLB inh -2, TMEM16A inh inactive, MT1-MMP act inh 2 and ANO1 activ inactive.
Screening Cc1ccc(-c2nnc(N3CCN(C(=O)Cn4c(=O)n(C)c5ccccc54)CC3)c3ccccc23)cc1 returned DAGLB inh 2, TMEM16A inh inactive, MT1-MMP act inh -4 and ANO1 activ inactive.
Screening O=S(=O)(Nc1ccc(F)cc1)N1CCCCCC1 returned DAGLB inh -7, TMEM16A inh inactive, MT1-MMP act inh -3 and ANO1 activ inactive.
For COc1ccc(CC(=O)Nc2oc(-c3ccccc3)c(-c3ccccc3)c2C#N)cc1OC the results were DAGLB inh -1, TMEM16A inh inactive, MT1-MMP act inh -4 and ANO1 activ inactive.
For Oc1ccc2nnc3c(Br)cnn3c2c1 the results were DAGLB inh -28, TMEM16A inh inactive, MT1-MMP act inh -54, ANO1 activ inactive, TMEM16A reconf inactive, TMEM16A Ca cntr inactive, Parental YFP cnt -0.94 and ClC-1 rat inh -6.
Cc1ccc([C@H]2C(C(=O)O)=CC[C@@H](c3ccc(C(C)C)cc3)N2S(=O)(=O)c2ccc(C)cc2)cc1 was read as DAGLB inh 7 and MT1-MMP act inh -4.
Screening O=C1NC2(CCCCC2)CO1 returned DAGLB inh 1, TMEM16A inh inactive, MT1-MMP act inh 4 and ANO1 activ inactive.
`CCCCCNC(=O)c1[nH]c(C(F)(F)F)nc1-c1ccccc1` gave MT1-MMP act inh 0.
Screening CC(C)(C)c1ccc(NC(=O)COc2ccc(-n3ccnc3)cc2)cc1 returned DAGLB inh 2, TMEM16A inh 100*, MT1-MMP act inh -5, ANO1 activ inactive, TMEM16A reconf 44%*, TMEM16A Ca cntr inactive, Parental YFP cnt -0.99 and ClC-1 rat inh -10.
For O=C(NCc1ccccc1)C(c1ccccc1F)n1c(=O)c(-c2ccco2)nc2ccccc21 (stereo not given) the results were MT1-MMP act inh -10.
For CCOC(=O)c1sc(NC(=O)c2ccccc2)cc1C the results were DAGLB inh -2, TMEM16A inh inactive, MT1-MMP act inh -1 and ANO1 activ inactive.
